The results in this text go back to ChEMBL document CHEMBL4513216, “Probing the Open Global Health Chemical Diversity Library for Multistage-Active Starting Points for Next-Generation Antimalarials” (ACS Infect Dis, 2020).

The data set in a line: Toxicity liver stage against HepG2, at 10uM. It counts as cell-based. The arrangement: test concentration 10 uM, cell line HepG2-A16-CD81EGFP. Particulars: human, HepG2-A16-CD81EGFP cells; read-out: INHIBITION
In short, it runs like this:
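Uninfected HepG2-A16-CD81EGFP cells, 3 × 10^3 per well, 1536-well, plated on prespotted compound at 10 μM final, parasite-free screening media added to match infected plates; puromycin 10 μM positive, DMSO 0.5% negative; run in parallel with 48 h PbLuc assay at 37 °C, 5% CO2; viability by CellTiter-Glo luminescence, normalized to controls.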

As to `Cc1cnn(CC2CN(Cc3nc(C)no3)CCO2)c1` (stereo unspecified), the cytotoxicity at 10 µM is -18.5%. Regarding `CCCn1ccnc1CN1C[C@@H](NC(C)=O)[C@H](c2ccc(C)cc2)C1`, the cytotoxicity at 10 µM was determined as 1.9%. With `O=C1[C@@H]2CC[C@@H](CN(S(=O)(=O)c3ccccc3)C2)N1Cc1cscn1` the figure was -6.23%. `CC(C)SCc1cccc(NC(=O)NCCc2nnc[nH]2)c1`: the cytotoxicity at 10 µM is -46.1%. With `CCN1CCOCC12CCN(c1nccs1)CC2` the figure was -107%; with `CCCC(C)N(C)Cc1nnc(-c2ccco2)o1` (stereo unspecified), 2.49%.

On to `Cc1cc(-c2cnc(C)nc2CN(C)C(=O)c2cc(C3CC3)on2)on1`, for which the cytotoxicity at 10 µM is -20%. On to `CCc1nnc2n1CCN(Cc1csc(-c3cnn(C)c3)n1)C2`, for which the cytotoxicity at 10 µM was found to be 18.4%. The value for `NC(=O)[C@@H]1CCCN1C(=O)c1csc(-c2ccc(C(F)(F)F)cc2)n1` was -2%; that for `Cc1nn(C(C)C)c(C)c1NC(=O)c1cccnc1` was -1.57%; that for `Cc1[nH]nc(CCC(=O)N2CCCC(OCc3cccnc3)C2)c1C` (stereo unspecified) was -5.07%.

With `Cc1noc(C)c1-c1cncc(CC2CCN(C(=O)c3cc[nH]n3)C2)n1` (stereo unspecified), the cytotoxicity at 10 µM was -17.4%.

Turning to `CC(c1cccc(-c2nccn2CCc2ccccn2)c1)N(C)C` (stereo unspecified), the cytotoxicity at 10 µM came to 7.62%. `O=C(CN1C=Nc2ccccc2S1(=O)=O)NCC1CC1`: the cytotoxicity at 10 µM was -10.2%. For `CCc1cnc(N2CCC(=O)N(CC3CC3)C(C(C)C)C2)nc1` (stereo unspecified), the cytotoxicity at 10 µM is -6.28%. For the compound `Cc1ccc(C(NC(=O)Cn2cc(C3CC3)nn2)C2CC2)cc1` (stereo unspecified), the cytotoxicity at 10 µM was -5.36%.

Consider `CCN(CC1CCOC1)C(=O)NCc1nnc2n1CCCCC2` (stereo unspecified), for which the cytotoxicity at 10 µM was -0.43%. With `Cc1noc(C)c1C(=O)N1CCCN(Cc2nccn2C(C)C)CC1`, the cytotoxicity at 10 µM is -3.92%. For `COc1cccc(C2CC(=O)Nc3c2c(=O)n(C)c2ncnn32)c1` (stereo unspecified), the cytotoxicity at 10 µM was -0.549%. For `Cc1nnc(CN2CCCC(c3noc(C4CC4)n3)C2)o1` (stereo unspecified), the cytotoxicity at 10 µM is -16%. On to `c1cc2c(c(-c3cc(N4CCOCC4)ncn3)c1)CCNC2`, for which the cytotoxicity at 10 µM is -22.5%. For `CC(=O)Cc1c(C)nn(-c2cncc(N)c2)c1C`, the cytotoxicity at 10 µM was -4.05%. For `COc1ccc(CC(=O)N2CCC(c3nnc4n3CCC4)CC2)cc1F`, the cytotoxicity at 10 µM is -1.65%. In the case of `CCCN(C(=O)CN1CCN(CCO)CC1)C1=CCCCC1`, the cytotoxicity at 10 µM came to 6.45%. Turning to `Cc1ccc(S(=O)(=O)NCC(C)C#N)cc1Br` (stereo unspecified), the cytotoxicity at 10 µM came to 0.727%. Take `COc1ccc(CN2CCO[C@H]3CN(C4CCCC4)CC[C@H]3C2=O)cc1`: the cytotoxicity at 10 µM was -138%. In the case of `Cc1cc2n(n1)CC(CNC1CCN(C(=O)C3CC3)CC1)CN2` (stereo unspecified), the cytotoxicity at 10 µM was found to be 5.17%. In the case of `O=C([C@H]1C[C@H]2OCC[C@H]2N(Cc2ccncc2)C1)N1CCCCO1`, the cytotoxicity at 10 µM was -9.01%. On to `Cc1nn(C)c(N(C)C)c1CNCC(O)c1ccccc1F` (stereo unspecified), for which the cytotoxicity at 10 µM is -7.9%. For `Cc1csc(CN(C)CCCOc2cccc(C#N)c2)n1`, the cytotoxicity at 10 µM was -7.03%. Take `O=C(NCCn1cnc(C2CCCC2)cc1=O)c1ccc(=O)[nH]n1`: the cytotoxicity at 10 µM is -0.895%. The value for `Cn1ccnc1CN1CCc2onc(COCC3CC3)c2C1` was 6.86%; that for `CC(C(=O)NCCOc1ccc2c(c1)CCC2)n1cncn1` (stereo unspecified) was -1.58%; that for `CCN(CC)[C@@H]1CN(Cc2ccc(C)o2)[C@@H]2CCCO[C@H]12` was -148%. As to `CCOCCN1CCO[C@H]2[C@H](OCc3ccccn3)CC[C@@H]21`, the cytotoxicity at 10 µM is -113%. With `CCCC(C)NCc1cnc(-c2cccc(C)c2)nc1` (stereo unspecified), the cytotoxicity at 10 µM was -11.7%. With `CCn1cc(CNc2ccc(F)c(N3CCCS3(=O)=O)c2)cn1` the figure was -17%; with `CSCC(C)(O)CNS(=O)(=O)c1cccc(C)c1` (stereo unspecified), -2.85%; with `N[C@H]1CCCN(C(=O)c2cnc(COc3ccccc3)nc2O)C1`, 1.67%.

Turning to `CCCc1n[nH]c(C2CN(C(=O)CCCn3ccnc3)CCO2)n1` (stereo unspecified), the cytotoxicity at 10 µM was -5.39%.

For the compound `COCCN1CCC2(COCc3cnc(-c4ccccc4)nc32)C1` (stereo unspecified), the cytotoxicity at 10 µM was -111%. The value for `O=C(c1cc[nH]n1)N1CCOCC2(C1)CN(c1ccccc1)C(=O)CO2` (stereo unspecified) was -4.96%. As for `O=C(c1ncccn1)N1C[C@@H]2CC[C@H](Oc3cccc(F)c3)[C@@H]2C1`, the cytotoxicity at 10 µM is -27.5%.

Take `O=C(NCCC1CCCCO1)c1coc(COc2ccc(F)cc2)n1` (stereo unspecified): the cytotoxicity at 10 µM is 1.1%. Consider `O=C1NCCCCC1NCc1csc(-c2ccccn2)n1` (stereo unspecified), for which the cytotoxicity at 10 µM came to 7.5%. For the compound `CC(C(=O)N(C)C1CCCCC1)S(=O)(=O)Cc1csc(-c2cccs2)n1` (stereo unspecified), the cytotoxicity at 10 µM is -4.27%. Take `COCCO[C@H]1CCN(Cc2ccoc2)[C@H]1Cc1cccnc1`: the cytotoxicity at 10 µM was -3.85%.

As to `CCOCC1COCCC12CCN(C(=O)C1=CCCC1)CC2` (stereo unspecified), the cytotoxicity at 10 µM was -2.35%. Take `CC(C)CCn1nc(CNc2ccc(Br)cc2)nc1O`: the cytotoxicity at 10 µM amounted to 9.84%. With `COc1ccc(CNC(=O)NCc2cc(C)oc2C)cc1` the figure was -6%; with `CCS(=O)(=O)N1CCc2cc(C(=O)NC)c(NCC3CC3)nc2CC1`, 1.88%. As for `CCCNC(=O)NCc1cccnc1OC`, the cytotoxicity at 10 µM came to 4.6%.

Consider `CN1C(=O)CC(c2cnn(C)c2)C12CCN(C(=O)c1cscn1)CC2` (stereo unspecified), for which the cytotoxicity at 10 µM was -76.6%. In the case of `CS(=O)(=O)NC[C@H]1OC[C@@H]2CCN(C(=O)c3cccnc3)C[C@@H]21`, the cytotoxicity at 10 µM is 5.31%.

In the case of `CCc1nnc(CN(C)CC2CCCCC2)o1`, the cytotoxicity at 10 µM stood at 0.897%. With `CNCC(=O)N1CCCC(c2ccnc(Nc3cnccn3)n2)C1` (stereo unspecified) the figure was -11.6%; with `CN(C)C(=O)c1cnc2n1CCN(Cc1ccsc1)C2`, -68%; with `COc1ccc(S(=O)(=O)NCCC(O)c2ccoc2)c(C)c1` (stereo unspecified), -0.608%. Consider `Cc1ncsc1CCC(=O)NCc1csc(N2CCCC2)n1`, for which the cytotoxicity at 10 µM was -2.56%. Regarding `C[C@@H]1CN(C2(C(=O)N3CCOCC3)Cc3ccccc3C2)C[C@H](C)O1`, the cytotoxicity at 10 µM was 1.12%. Regarding `Cc1cc2[nH]c(=O)oc2cc1S(=O)(=O)N1CCC(N2CCCC2=O)CC1`, the cytotoxicity at 10 µM came to 1.54%. With `O=C(Nc1nccs1)NC1CCOc2ccccc21` (stereo unspecified) the figure was 6.78%; with `CSc1ccsc1C(=O)NS(=O)(=O)c1cccc(C#N)c1`, 7.49%; with `Cc1nc(C)n(CC2CN(CCCOc3ccccc3C)CCO2)n1` (stereo unspecified), 5.63%. On to `c1csc(-c2nc(CNCCn3cccn3)cs2)c1`, for which the cytotoxicity at 10 µM is -7.36%. In the case of `Cc1ccccc1CNC(=O)N1C[C@@H]2C[C@H](C(=O)N3CCCC3)[C@H](C1)O2`, the cytotoxicity at 10 µM was determined as 5.68%. Turning to `CCCc1nnc(N2CC[C@](C)(O)[C@H](C)C2)s1`, the cytotoxicity at 10 µM was -10.4%. As to `O=C(c1cncc(N2CCC3(CCNCC3)CC2)n1)N1CCCC1`, the cytotoxicity at 10 µM was -14.6%. Take `OCc1cc2ccccc2nc1N1CCCC1`: the cytotoxicity at 10 µM is -8.82%. As to `Cn1cnnc1C1CCCN(C(=O)c2ccc3c(c2)OCCCO3)C1` (stereo unspecified), the cytotoxicity at 10 µM turned out to be 3.66%.

Take `COCC(=O)N1CC[C@@H]2O[C@@H](C)C[C@H]2C1`: the cytotoxicity at 10 µM was -69.6%.
